Results taken from article PMC3063522 (Journal of agricultural and food chemistry, 2011).
In brackets after ≈: the same amount, converted by molar mass. Entries after “also recorded” stand apart in the source; their conditions may differ.

What was measured:
[1] = homologous standards for the HPLC regression; cited from earlier work
[2] = Cytotoxicity; format: cell-based; conditions: human, SK-MEL malignant melanoma cells
Method in brief: (§1)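 Anti-proliferative assay run alongside four human tumour lines (SK-MEL, KB, BT-549, SK-OV-3) and two noncancerous kidney lines (Vero, LLC-PK11). Doxorubicin served as the positive control.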

[3] = Cytotoxicity; format: cell-based; conditions: human, KB oral epidermal carcinoma cells
Method in brief: as §1

[4] = Cytotoxicity; format: cell-based; conditions: human, BT-549 breast ductal carcinoma cells
Method in brief: as §1

[5] = Cytotoxicity; format: cell-based; conditions: human, SK-OV-3 ovary carcinoma cells
Method in brief: as §1

[6] = Cytotoxicity; format: cell-based; conditions: African green monkey, Vero kidney fibroblasts
Method in brief: as §1

[7] = Cytotoxicity; format: cell-based; conditions: pig, LLC-PK11 kidney epithelial cells
Method in brief: as §1

[8] = Cytotoxicity towards HL-60 cells in the antioxidant assay; format: cell-based; conditions: human, HL-60 promyelocytic leukemia cells
[9] = Cytotoxicity to RAW 264.7 cells in the iNOS assay; format: cell-based, mouse; conditions: mouse, RAW 264.7 macrophages
[10] = tested on: RAW 264.7 cells; test: Cytotoxicity to RAW 264.7 cells in the iNOS assay; format: cell-based, mouse; conditions: RAW 264.7 cells, same assay
[11] = tested on: Phomopsis obscurans; test: Antifungal broth dilution microbioassay, Phomopsis obscurans; format: cell-based; conditions: 120 and 144 h (from 120 to 144 h)
Method in brief: (§2)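 Broth microdilution adapted from the NCCLS M27-A yeast method for conidia-forming filamentous plant-pathogenic fungi. The commercial fungicide captan served as the internal standard in every assay. Means were compared by SAS analysis of variance with Fisher's protected LSD. For P. viticola and P. obscurans, activity was read at 120 and 144 h of incubation.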

[12] = tested on: mosquito larvae; test: Mosquito larvae toxicity bioassay; format: in vivo; conditions: Figure 4
Method in brief: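 Larval toxicity bioassay, run in triplicate. Controls were untreated, DMSO-acetone carrier, and permethrin as the positive control.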

[13] = tested on: Phomopsis viticola; test: Antifungal broth dilution microbioassay, Phomopsis viticola; format: cell-based; conditions: at the highest concentrations, Figure 2D
Method in brief: as §2

[14] = tested on: Botrytis cinerea; test: Antifungal broth dilution microbioassay, Botrytis cinerea; format: cell-based
Method in brief: as §2

Compound	log P (known constants of standards) [1]	IC50 [2] [µg/mL]	IC50 [3] [µg/mL]	IC50 [4] [µg/mL]	IC50 [5] [µg/mL]	IC50 [6] [µg/mL]	IC50 [7] [µg/mL]	IC50 [8] [µg/mL]	IC50 [9] [µg/mL]	Inhibition of iNOS activity (NO production) in RAW 264.7 cells IC50 Cytotoxicity [10]	Antifungal activity against P. obscurans [11]	Toxicity to mosquito larvae [12]	Antifungal activity against P. viticola [13]	Growth inhibition of B. cinerea ([14]; 48 h)	Growth inhibition of B. cinerea ([14]; 72 h)
CCCc1ccccc1 [propylbenzene]	3.69														
CC(C)=CCc1c(O)cc(/C=C/c2ccc(O)cc2)cc1O [Compound 2, arachidin-2]		20 (≈ 67.5 µM)	22.5 (≈ 75.9 µM)	7.5 (≈ 25.3 µM)	> 25	13.5 (≈ 45.6 µM)	13.5 (≈ 45.6 µM)	16 (≈ 54 µM)	> 25	no cytotoxicity	did not exhibit any activity				
COc1cc(/C=C/c2ccc(O)cc2)cc(OC)c1 [Compound 21, pterostilbene]		> 25	> 25	> 25	> 25	> 25	> 25	21 (≈ 81.9 µM)	> 25	no cytotoxicity		highest activity; also recorded: somewhat greater activity			
Oc1ccc(/C=C/c2cc(O)cc(O)c2)cc1 [Compound 24, resveratrol, reference compound]		> 25	> 25	> 25	> 25	> 25	> 25	8 (≈ 35 µM)	> 25	no cytotoxicity		significantly lower toxicity	essentially inactive	minimal activity	no activity
CC(C)/C=C/c1c(O)cc(/C=C/c2ccc(O)cc2)cc1O [Compound 3, arachidin-3]		> 25	> 25	> 25	> 25	> 25	> 25	> 25	> 25	no cytotoxicity	did not exhibit any activity				
